Measured values reported in ChEMBL document CHEMBL2010769, “Synthesis and antiviral activity of 6-deoxycyclopropavir, a new prodrug of cyclopropavir” (Bioorg Med Chem, 2012).

Experiments:
[1] = test system: Murid betaherpesvirus 1; test: Antiviral activity against MCMV infected in SCID mouse assessed as log10 reduction in viral titer in liver at 10 mg/kg, po relative to control; type: functional
[2] = test system: Murid betaherpesvirus 1; test: Antiviral activity against MCMV infected in SCID mouse assessed as log10 reduction in viral titer in lung at 10 mg/kg, po relative to control; type: functional
[3] = test system: Murid betaherpesvirus 1; test: Antiviral activity against MCMV infected in SCID mouse assessed as log10 reduction in viral titer in spleen at 10 mg/kg, po relative to control; type: functional
[4] = test system: Murid betaherpesvirus 1; test: Antiviral activity against MCMV infected in SCID mouse assessed as log10 reduction in viral titer in kidney at 10 mg/kg, po relative to control; type: functional
[5] = test system: Human betaherpesvirus 5; test: Antiviral activity against HCMV Toledo infected in human thymus/liver tissue xenografted in SCID mouse assessed as mean log10 genome equivalents/animal at 20 mg/kg, po qd for 14 days by RT-PCR analysis (reference value: 3.50 +/- 0.878); type: functional, strain Toledo
[6] = test system: Human betaherpesvirus 5; test: Antiviral activity against HCMV Toledo infected in human thymus/liver tissue xenografted in SCID mouse assessed as mean log10 genome equivalents/animal at 20 mg/kg, po qd for 21 days by RT-PCR analysis (reference value: 3.82 +/- 1.24); type: functional, strain Toledo
[7] = test system: Human betaherpesvirus 5; test: Antiviral activity against HCMV Toledo infected in human thymus/liver tissue xenografted in SCID mouse assessed as mean log10 genome equivalents/animal at 20 mg/kg, po qd for 28 days by RT-PCR analysis (reference value: 3.73 +/- 0.784); type: functional, strain Toledo
[8] = test system: Human betaherpesvirus 5; test: Antiviral activity against HCMV Toledo infected in human thymus/liver tissue xenografted in SCID mouse assessed as mean log10 genome equivalents/animal at 20 mg/kg, po qd for 28 days measured on day 35 by RT-PCR analysis (reference value: 3.28 +/- 1.422); type: functional, strain Toledo
[9] = test system: Human betaherpesvirus 5; test: Antiviral activity against HCMV Toledo infected in human thymus/liver tissue xenografted in SCID mouse assessed as decrease in viral infection at 20 mg/kg, po qd for 14 days by RT-PCR analysis (reference value: 92%); type: functional, strain Toledo; set-up: scale not given: the % may be the effect or the level left
[10] = test system: Human betaherpesvirus 5; test: Antiviral activity against HCMV Toledo infected in human thymus/liver tissue xenografted in SCID mouse assessed as decrease in viral infection at 20 mg/kg, po qd for 21 days by RT-PCR analysis (reference value: 92%); type: functional, strain Toledo; set-up: scale not given: the % may be the effect or the level left
[11] = test system: Human betaherpesvirus 5; test: Antiviral activity against HCMV Toledo infected in human thymus/liver tissue xenografted in SCID mouse assessed as decrease in viral infection at 20 mg/kg, po qd for 28 days by RT-PCR analysis (reference value: 92%); type: functional, strain Toledo; set-up: scale not given: the % may be the effect or the level left
[12] = test system: Human betaherpesvirus 5; test: Antiviral activity against HCMV Toledo infected in human thymus/liver tissue xenografted in SCID mouse assessed as decrease in viral infection at 20 mg/kg, po qd for 28 days measured on day 35 by RT-PCR analysis (reference value: 67%); type: functional, strain Toledo; set-up: scale not given: the % may be the effect or the level left
[13] = test system: Murid betaherpesvirus 1; test: Antiviral activity against MCMV infected in BALB/c mouse assessed as decrease in virus-induced mortality at 50 mg/kg, po qd for 5 days administered 24 hrs after viral infection (reference value: 67%); type: functional; set-up: scale not given: the % may be the effect or the level left
How it was run: (§1)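 Female BALB/c mice (3 weeks, 15/group) were inoculated ip with MCMV Smith at about LD90. Oral dosing of 0.2 mL in 0.4% CMC ran once daily for 5 days, starting 24 or 48 h post-inoculation. Mice were observed daily for 21 days. Mortality was compared with CMC placebo by Fisher's exact test.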

[14] = test system: Murid betaherpesvirus 1; test: Antiviral activity against MCMV infected in BALB/c mouse assessed as decrease in virus-induced mortality at 16.7 mg/kg, po qd for 5 days administered 24 hrs after viral infection (reference value: 67%); type: functional; set-up: scale not given: the % may be the effect or the level left; how it was run: as §1
[15] = test system: Murid betaherpesvirus 1; test: Antiviral activity against MCMV infected in BALB/c mouse assessed as decrease in virus-induced mortality at 5.6 mg/kg, po qd for 5 days administered 24 hrs after viral infection (reference value: 67%); type: functional; set-up: scale not given: the % may be the effect or the level left; how it was run: as §1
[16] = test system: Murid betaherpesvirus 1; test: Antiviral activity against MCMV infected in BALB/c mouse assessed as decrease in virus-induced mortality at 50 mg/kg, po qd for 5 days administered 48 hrs after viral infection (reference value: 100%); type: functional; set-up: scale not given: the % may be the effect or the level left; how it was run: as §1
[17] = test system: Murid betaherpesvirus 1; test: Antiviral activity against MCMV infected in BALB/c mouse assessed as decrease in virus-induced mortality at 16.7 mg/kg, po qd for 5 days administered 48 hrs after viral infection (reference value: 100%); type: functional; set-up: scale not given: the % may be the effect or the level left; how it was run: as §1
[18] = test system: Murid betaherpesvirus 1; test: Antiviral activity against MCMV infected in BALB/c mouse assessed as decrease in virus-induced mortality at 5.6 mg/kg, po qd for 5 days administered 48 hrs after viral infection (reference value: 100%); type: functional; set-up: scale not given: the % may be the effect or the level left; how it was run: as §1
[19] = test system: Murid betaherpesvirus 1; test: Antiviral activity against MCMV infected in BALB/c mouse assessed as decrease in virus-induced mean day of death at 50 mg/kg, po qd for 5 days administered 24 hrs after viral infection (reference value: 4.9 +/- 0.7 days); type: functional
[20] = test system: Murid betaherpesvirus 1; test: Antiviral activity against MCMV infected in BALB/c mouse assessed as decrease in virus-induced mean day of death at 16.7 mg/kg, po qd for 5 days administered 24 hrs after viral infection (reference value: 4.9 +/- 0.7 days); type: functional
[21] = test system: Murid betaherpesvirus 1; test: Antiviral activity against MCMV infected in BALB/c mouse assessed as decrease in virus-induced mean day of death at 5.6 mg/kg, po qd for 5 days administered 24 hrs after viral infection (reference value: 4.9 +/- 0.7 days); type: functional
[22] = test system: Murid betaherpesvirus 1; test: Antiviral activity against MCMV infected in BALB/c mouse assessed as decrease in virus-induced mean day of death at 50 mg/kg, po qd for 5 days administered 48 hrs after viral infection (reference value: 5.1 +/- 0.9 days); type: functional
[23] = test system: Murid betaherpesvirus 1; test: Antiviral activity against MCMV infected in BALB/c mouse assessed as decrease in virus-induced mean day of death at 16.7 mg/kg, po qd for 5 days administered 48 hrs after viral infection (reference value: 5.1 +/- 0.9 days); type: functional
[24] = test system: Murid betaherpesvirus 1; test: Antiviral activity against MCMV infected in BALB/c mouse assessed as decrease in virus-induced mean day of death at 5.6 mg/kg, po qd for 5 days administered 48 hrs after viral infection (reference value: 5.1 +/- 0.9 days); type: functional

**Q.** How did the FC [1] turn out when `Nc1nc2c(ncn2/C=C2/CC2(CO)CO)c(=O)[nH]1` [FILOCICLOVIR] was run?
**A.** 2

**Q.** What about the FC [2] of the same molecule?
**A.** 2

**Q.** And the FC [3]?
**A.** 2

**Q.** What about the FC [4] of the same molecule?
**A.** 2

**Q.** With `Nc1ccn(C[C@@H](CO)OCP(=O)(O)O)c(=O)n1.O.O` [CIDOFOVIR] as the molecule, how does the Activity [5] read?
**A.** 2.47

**Q.** What about the Activity [6] of the same molecule?
**A.** 2.83

**Q.** What about the Activity [7] of the same molecule?
**A.** 2.08

**Q.** And the Activity [8]?
**A.** 1.59

**Q.** What about the Activity [9] of the same molecule?
**A.** 82%

**Q.** And the Activity [10]?
**A.** 100%

**Q.** And the Activity [11]?
**A.** 50%

**Q.** What about the Activity [12] of the same molecule?
**A.** 0%

**Q.** What does the source list for `Nc1nc2c(ncn2COC(CO)CO)c(=O)[nH]1` [GANCICLOVIR]?
**A.** Activity [13]: 7%; Activity [14]: 20%; Activity [15]: 87%; Activity [16]: 20%; Activity [17]: 53%; Activity [18]: 93%; Activity [19]: 6 days; Activity [20]: 6.3 days; Activity [21]: 6.8 days; Activity [22]: 5.7 days; Activity [23]: 7.3 days; Activity [24]: 6.4 days
